Activity calls are given as the source filed them. The calls are words filed in the database; no cut-off is given here.
Key:
[1] = target: T1, Angiotensin-converting enzyme (Rattus norvegicus) (UniProt P47820); experiment: In vivo inhibition of Angiotensin I converting enzyme at […] in anaesthetized rats;z denotes 'Inactive'; assay type: organism-based
T1 sequence (whole entry): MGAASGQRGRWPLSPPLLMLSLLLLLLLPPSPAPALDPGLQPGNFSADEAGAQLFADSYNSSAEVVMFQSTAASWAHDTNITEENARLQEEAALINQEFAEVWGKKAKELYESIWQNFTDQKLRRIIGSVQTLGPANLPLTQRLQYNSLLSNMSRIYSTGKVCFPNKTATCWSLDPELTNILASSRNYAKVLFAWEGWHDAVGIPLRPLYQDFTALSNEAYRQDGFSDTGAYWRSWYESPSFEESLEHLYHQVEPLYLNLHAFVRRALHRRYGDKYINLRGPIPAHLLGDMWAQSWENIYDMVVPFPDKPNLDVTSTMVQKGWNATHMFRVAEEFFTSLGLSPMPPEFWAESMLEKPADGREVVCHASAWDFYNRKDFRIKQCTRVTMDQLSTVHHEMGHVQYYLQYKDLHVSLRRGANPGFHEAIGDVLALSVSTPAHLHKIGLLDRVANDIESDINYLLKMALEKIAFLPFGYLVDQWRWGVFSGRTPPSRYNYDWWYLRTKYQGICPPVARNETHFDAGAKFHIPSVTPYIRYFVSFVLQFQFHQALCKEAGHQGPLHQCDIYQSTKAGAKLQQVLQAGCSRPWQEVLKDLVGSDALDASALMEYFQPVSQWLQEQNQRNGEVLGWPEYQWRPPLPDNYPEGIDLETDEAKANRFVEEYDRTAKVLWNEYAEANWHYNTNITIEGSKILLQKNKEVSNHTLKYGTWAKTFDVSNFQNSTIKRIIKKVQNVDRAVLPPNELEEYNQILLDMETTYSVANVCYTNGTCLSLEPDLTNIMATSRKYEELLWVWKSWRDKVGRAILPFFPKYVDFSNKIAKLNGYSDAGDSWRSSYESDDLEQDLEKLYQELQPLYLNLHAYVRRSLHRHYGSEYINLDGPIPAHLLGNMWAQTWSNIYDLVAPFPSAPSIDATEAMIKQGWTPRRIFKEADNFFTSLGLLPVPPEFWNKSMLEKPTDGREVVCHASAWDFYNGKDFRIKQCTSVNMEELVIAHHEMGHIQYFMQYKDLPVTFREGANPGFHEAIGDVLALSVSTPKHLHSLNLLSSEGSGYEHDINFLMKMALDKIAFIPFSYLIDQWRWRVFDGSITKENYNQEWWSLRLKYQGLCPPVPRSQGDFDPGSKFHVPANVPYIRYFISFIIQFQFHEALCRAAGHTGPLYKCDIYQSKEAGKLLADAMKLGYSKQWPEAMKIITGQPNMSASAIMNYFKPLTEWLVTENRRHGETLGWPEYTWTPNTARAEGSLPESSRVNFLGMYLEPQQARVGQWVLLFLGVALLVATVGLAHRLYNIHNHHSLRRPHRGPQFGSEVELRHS
In short: (§1)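 Sprague–Dawley rats under inactin (100 mg/kg) or dial urethane; carotid and jugular cannulas, arterial blood pressure recorded. Angiotensin I response as percent of control; ID50 by linear regression.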

[2] = target: T1, Angiotensin-converting enzyme (Rattus norvegicus); experiment: Compound was tested for bradykinin potentiation at 0.1 ug/kg dose; assay type: functional
[3] = target: T2, Angiotensin-converting enzyme (Oryctolagus cuniculus) (UniProt P12822); experiment: In vitro inhibition of Angiotensin I converting enzyme relative to captopril(=1)
T2 sequence (whole entry): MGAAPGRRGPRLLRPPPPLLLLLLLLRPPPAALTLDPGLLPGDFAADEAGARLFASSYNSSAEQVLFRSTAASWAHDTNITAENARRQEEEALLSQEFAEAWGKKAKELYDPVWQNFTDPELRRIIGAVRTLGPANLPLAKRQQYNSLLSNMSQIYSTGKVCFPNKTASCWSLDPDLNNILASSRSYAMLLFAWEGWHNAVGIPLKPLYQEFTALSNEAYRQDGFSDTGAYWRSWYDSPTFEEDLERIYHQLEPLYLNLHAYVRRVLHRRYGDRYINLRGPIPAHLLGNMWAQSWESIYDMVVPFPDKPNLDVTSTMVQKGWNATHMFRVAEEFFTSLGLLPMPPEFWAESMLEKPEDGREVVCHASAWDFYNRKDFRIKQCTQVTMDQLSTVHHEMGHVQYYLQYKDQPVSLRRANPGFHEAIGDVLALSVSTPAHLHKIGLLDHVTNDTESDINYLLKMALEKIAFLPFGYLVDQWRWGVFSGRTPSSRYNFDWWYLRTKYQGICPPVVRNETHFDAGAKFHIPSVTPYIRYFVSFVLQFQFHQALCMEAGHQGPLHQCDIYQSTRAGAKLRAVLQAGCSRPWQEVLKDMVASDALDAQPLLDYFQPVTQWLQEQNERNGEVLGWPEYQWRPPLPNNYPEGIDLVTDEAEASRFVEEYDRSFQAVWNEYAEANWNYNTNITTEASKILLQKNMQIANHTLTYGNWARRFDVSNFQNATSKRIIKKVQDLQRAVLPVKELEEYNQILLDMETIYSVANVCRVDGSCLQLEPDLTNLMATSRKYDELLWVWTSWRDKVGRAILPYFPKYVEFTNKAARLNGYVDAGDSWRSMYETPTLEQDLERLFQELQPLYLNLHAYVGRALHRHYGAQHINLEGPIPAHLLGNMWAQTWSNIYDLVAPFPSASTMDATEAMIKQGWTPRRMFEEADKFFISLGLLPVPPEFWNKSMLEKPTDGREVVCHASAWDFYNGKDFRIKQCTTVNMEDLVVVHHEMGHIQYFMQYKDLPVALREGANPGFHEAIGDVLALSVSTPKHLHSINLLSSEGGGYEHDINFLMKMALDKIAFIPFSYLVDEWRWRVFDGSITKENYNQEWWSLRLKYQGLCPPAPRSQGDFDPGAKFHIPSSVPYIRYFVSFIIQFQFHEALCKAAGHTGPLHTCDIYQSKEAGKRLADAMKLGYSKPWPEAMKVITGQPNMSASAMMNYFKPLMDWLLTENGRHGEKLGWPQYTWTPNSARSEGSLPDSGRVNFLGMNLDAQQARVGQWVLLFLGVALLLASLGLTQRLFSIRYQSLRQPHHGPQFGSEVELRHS
In short: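 Crude ACE from rabbit lung acetone powder extracted in 50 mM potassium phosphate pH 8.3, spun 40000g. Final assay: 100 mM phosphate pH 8.3, 300 mM NaCl, 5 mM hippuryl-His-Leu; enzyme added last, 30 min at 37 °C, stopped with HCl. Hippuric acid extracted into EtOAc, dried, redissolved in water, read by absorbance.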

[4] = target: T1, Angiotensin-converting enzyme (Rattus norvegicus); experiment: (§2) In vivo inhibition of Angiotensin I converting enzyme in anaesthetized rats; assay type: organism-based; in short: as §1
[5] = target: T1, Angiotensin-converting enzyme (Rattus norvegicus); experiment: as §2; assay type: organism-based; remark: listed apart in the source
Rattus norvegicus [6] = experiment: Compound was tested orally on the spontaneous hypertensive rat and blood pressure noted at half-hour interval; assay type: functional
In short: (§3)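 Spontaneously hypertensive rats; drug in 0.4% methylcellulose, or water, saline or 5% ethanol. Aortic catheter via caudal artery under ether, rats conscious in restrainers; pressure averaged over 30 min, heart rate from pulse trace. Dosed after about 90 min, usually followed for 4 h.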

Rattus norvegicus [7] = organism: Rattus norvegicus; experiment: Compound was tested peroral on the spontaneous hypertensive rat; assay type: functional; in short: as §3
[8] = target: T1, Angiotensin-converting enzyme (Rattus norvegicus); experiment: In vivo inhibition of Angiotensin I converting enzyme at 100ug/Kg in anaesthetized rats;o denotes 'Inactive'; assay type: organism-based; in short: as §1
[9] = target: T1, Angiotensin-converting enzyme (Rattus norvegicus); experiment: In vivo inhibition of Angiotensin I converting enzyme at 100 ug/kg in anaesthetized rats; assay type: organism-based; in short: as §1
Rattus norvegicus [10] = experiment: Compound was tested for bradykinin potentiation at 0.1 ug/kg dose.; assay type: functional
[11] = target: T1, Angiotensin-converting enzyme (Rattus norvegicus); experiment: In vivo inhibition of Angiotensin I converting enzyme at […] in anaesthetized rats.;z denotes 'Inactive'; assay type: organism-based; in short: as §1
[12] = target: T1, Angiotensin-converting enzyme (Rattus norvegicus); experiment: In vivo inhibition of Angiotensin I converting enzyme at 100ug/Kg in anaesthetized rats;z denotes 'Inactive'; assay type: organism-based; in short: as §1

Row | SMILES | Delta blood pressure [2] | relative potency [3] | also measured
1 | CC(CS)C(=O)N1C[C@@H](SCc2ccccc2)C[C@H]1C(=O)O (stereo not given in full) | 5 mmHg | – | ID50 [1]: Inactive at 100 ug/kg
2 | CC(CS)C(=O)N1C[C@@H](N=[N+]=[N-])C[C@H]1C(=O)O (stereo not given in full) | – | 0.54 | –
3 | CS[C@H]1C[C@@H](C(=O)O)N(C(=O)C(C)CS)C1 (stereo not given in full) | – | – | ID50 [4]: 0.398 mg/kg
4 | CC(CS)C(=O)N1CC2(C[C@H]1C(=O)O)SCCS2 (stereo not given in full) | 34 mmHg | 1.26 | ID50 [5]: 0.026 mg/kg; SHR delta blood pressure (Rattus norvegicus [6]): 22 dec; SHR delta blood pressure (Rattus norvegicus [7]): 35 dec
5 | COC1=C[C@@H](C(=O)O)N(C(=O)C(C)CS)C1 (stereo not given in full) | 52 mmHg | – | ID50 [8]: inactive
6 | CC(CS)C(=O)N1C[C@H](F)C[C@H]1C(=O)O (stereo not given in full) | 53 mmHg | – | ID50 [8]: inactive
7 | CC(CS)C(=O)N1C[C@@H](F)C[C@H]1C(=O)O (stereo not given in full) | – | – | ID50 [9]: 0.581 mg/kg
8 | C[C@H](CS)C(=O)N1CC2(C[C@H]1C(=O)O)SCCS2 | – | 4 | Delta blood pressure (Rattus norvegicus [10]): 43 mmHg; SHR delta blood pressure (Rattus norvegicus [6]): 17 dec
9 | O=C(O)[C@@H]1CC2(CN1C(=O)CCS)SCCS2 | 38 mmHg | 2.6 | ID50 [5]: 0.078 mg/kg
10 | CC(CS)C(=O)N1C[C@@H](OCc2ccccc2)C[C@H]1C(=O)O (stereo not given in full) | 40 mmHg | 0.56 | ID50 [11]: Inactive at 100 ug/kg
11 | CO[C@H]1C[C@@H](C(=O)O)N(C(=O)C(C)CS)C1 (stereo not given in full) | 60 mmHg | 0.53 | ID50 [4]: 0.073 mg/kg
12 | CC(CS)C(=O)N1C[C@@H](O)C[C@H]1C(=O)O (stereo not given in full) | 40 mmHg | – | ID50 [4]: 0.367 mg/kg
13 | CC(CS)C(=O)N1C[C@H](Oc2ccc(Cl)cc2)C[C@H]1C(=O)O (stereo not given in full) | 23 mmHg | – | ID50 [8]: inactive
14 | CC(CS)C(=O)N1C[C@H](OCc2ccccc2)C[C@H]1C(=O)O (stereo not given in full) | 47 mmHg | – | ID50 [4]: 0.508 mg/kg
15 | CC(CS)C(=O)N1C[C@@H](C#N)C[C@H]1C(=O)O (stereo not given in full) | 47 mmHg | – | ID50 [8]: inactive
16 | CC(CS)C(=O)N1CC2(C[C@H]1C(=O)O)SCCCS2 (stereo not given in full) | – | 1.07 | ID50 [5]: 0.048 mg/kg
17 | CC(CS)C(=O)N1CC2(C[C@H]1C(=O)O)OCC(C)(C)CO2 (stereo not given in full) | 46 mmHg | 1 | ID50 [5]: 0.359 mg/kg; Delta blood pressure (Rattus norvegicus [6]): 25 mmHg
18 | O=C(O)[C@@H]1CC2(CN1C(=O)CCS)SCCCS2 | 19 mmHg | 1 | ID50 [5]: 0.01 mg/kg
19 | CCOCCO[C@@H]1C[C@@H](C(=O)O)N(C(=O)C(C)CS)C1 (stereo not given in full) | 45 mmHg | – | ID50 [4]: 0.372 mg/kg
20 | CC(CS)C(=O)N1C[C@@H](Sc2ccccc2)C[C@H]1C(=O)O (stereo not given in full) | 22 mmHg | – | ID50 [4]: 0.544 mg/kg
21 | CC(CS)C(=O)N1CC2(C[C@H]1C(=O)O)OCCO2 (stereo not given in full) | 43 mmHg | 1 | ID50 [5]: 0.065 mg/kg
22 | CC(CS)C(=O)N1C[C@H](O)C[C@H]1C(=O)O (stereo not given in full) | 48 mmHg | – | ID50 [4]: 0.253 mg/kg
23 | COC1(OC)C[C@@H](C(=O)O)N(C(=O)C(C)CS)C1 (stereo not given in full) | – | 0.9 | –
24 | CC(CS)C(=O)N1C[C@H](OCCOc2ccccc2)C[C@H]1C(=O)O (stereo not given in full) | 9 mmHg | – | ID50 [8]: inactive
25 | CO[C@@H]1C[C@@H](C(=O)O)N(C(=O)C(C)CS)C1 (stereo not given in full) | – | 0.5 | ID50 [4]: 1.21 mg/kg
26 | CC(CS)C(=O)N1C[C@@H](SC2CCCCC2)C[C@H]1C(=O)O (stereo not given in full) | 6 mmHg | – | ID50 [12]: Inactive at 100 ug/kg
27 | CO/N=C1\C[C@@H](C(=O)O)N(C(=O)C(C)CS)C1 (stereo not given in full) | – | 1 | –

Source: ChEMBL document CHEMBL1124094, “Synthesis and pharmacological activity of angiotensin converting enzyme inhibitors: N-(mercaptoacyl)-4-substituted-(S)-prolines” (J Med Chem, 1988)
